# Laboratory results reported in article PMC12099175 (Chemistry (Weinheim an Der Bergstrasse, Germany), 2025).
# “Also recorded” adds a separate entry of the source. No end group written: not given here.
# Experiments:
# Assay type in all cases: physicochemical
# [1] = Amyloid formation monitored by time-dependent far-UV ECD spectroscopy; conditions: for amyloid formation in 10% EtOH (in words): 10% EtOH:90% H2O (ε = 68.742); for amyloid formation in 10% EtOH (in words) / amyloid formation in 50% MeOH (in words) / time to form amyloid in 50% MeOH / time to form β-sheets / B-type ECD spectrum in water: 37 °C; for amyloid formation in 10% EtOH (in words) / amyloid formation in 50% MeOH (in words) / time to form β-sheets / B-type ECD spectrum in water: stirred 500–600 rpm; for amyloid formation in 10% EtOH (in words) / amyloid formation in 50% MeOH (in words) / amyloidogenicity overall (in words): ECD; for amyloid formation in 50% MeOH (in words) / time to form amyloid in 50% MeOH: 50% MeOH:50% H2O (ε = 51.347); for amyloidogenicity overall (in words): all tested conditions (H2O, 10% EtOH, 50% MeOH), FTIR, AFM; for time to form amyloid in 50% MeOH: stirred; for time to form amyloid in 50% MeOH / time to form β-sheets / B-type ECD spectrum in water: ECD read-out; for time to form β-sheets / B-type ECD spectrum in water: 100% H2O
# Procedure, shortened: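 Peptides were dissolved at 0.15–1.50 mg/mL in water, 10% EtOH or 50% MeOH. Concentration was set by A280 of 5-fold dilutions (ε Tyr 1280, Trp 5690 M⁻¹ cm⁻¹), with pH adjusted by NaOH/HCl. Samples were stirred at 500–600 rpm, 37 °C, and measured directly at 0–168 h. Spectra covered 185–260 nm, 0.1 mm cell, 25 °C, three scans averaged, solvent-subtracted, Savitzky–Golay smoothed, and converted to mean residue ellipticity.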
# [2] = AFM surface morphology of amyloid fibrils; conditions: 1.5 mg/mL, pH 3.8, 24 h mixing at 37 °C, 5 µL dried on mica
# Procedure, shortened: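 Hexapeptide at a final 1.5 mg/mL, pH 3.8, was stirred at 500–600 rpm at 37 °C for 24 h. This was the same stock used for FTIR and ECD. The 24-h solution was dropped on freshly cleaved mica and vacuum-dried for 24 h. Images were taken in dynamic mode near densely packed areas, with a 10×10 µm window and 512 pixels per line.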
# [3] = Water solubility / peptide concentration needed for amyloid formation; conditions: pure water
Substance,amyloid formation in 10% EtOH (in words) [1],amyloid formation in 50% MeOH (in words) [1],"ECD mean residue ellipticity Θ, positive maximum at 208 nm ([1]; B-type spectrum after 24 hours)",amyloidogenicity overall (in words) [1],AFM morphology (in words) [2],"ECD mean residue ellipticity Θ at 202 nm ([1]; 50% MeOH, B-type signal)",time to form amyloid in 50% MeOH [1],time to form β-sheets / B-type ECD spectrum in water [1],water solubility (in words) [3]
LYQQNY [LYQQNY],Amyloid formation is confirmed,Amyloid formation is confirmed,~+57000 deg cm^2 dmol^−1,highly amyloidogenic,–,–,–,–,–
NNQQNY [NNQQNY],preventing amyloid formation,β‐sheets formed; also recorded: forms amyloid in 50% MeOH,–,highly amyloidogenic,Fibrillar amyloid formation,~53000 deg cm^2 dmol^−1,within hours; also recorded: a few hours,–,highly water‐soluble
LYIQNY [LYIQNY],rapid amyloid formation,rapid amyloid formation; also recorded: faster assembly,–,highly amyloidogenic,–,–,–,–,water‐soluble
NNIQWL [NNIQWL],–,–,–,did not form amyloid under any of the tested conditions,no evidence of filament formation,–,–,–,–
NNQQWL [NNQQWL],–,No amyloid formation was observed,–,resists amyloid formation,no detectable structures,–,–,> 144 h,–
LNQQNY [LNQQNY],forms amyloid very slowly,–,–,highly amyloidogenic,–,–,≤ 24 h,–,–

# More lines, main results first:
amyloid formation in 10% EtOH (in words) [1],amyloid formation in 50% MeOH (in words) [1],"ECD mean residue ellipticity Θ, positive maximum at 208 nm ([1]; B-type spectrum after 24 hours)",amyloidogenicity overall (in words) [1],AFM morphology (in words) [2],"ECD mean residue ellipticity Θ at 202 nm ([1]; 50% MeOH, B-type signal)",time to form amyloid in 50% MeOH [1],time to form β-sheets / B-type ECD spectrum in water [1],Substance,water solubility (in words) [3]
–,–,–,remains amyloidogenic,granular,–,–,–,LNIQWL [LNIQWL],–
–,–,–,–,Fibrillar amyloid formation,–,–,–,"GNNQQNY [GNNQQNY, reference compound]",–
–,very slow amyloid formation,–,–,empty AFM image,–,–,–,NNQQNL [NNQQNL],–
form amyloid,form amyloid,–,highly amyloidogenic,–,–,–,–,LYIQNL [LYIQNL],–
form amyloid,form amyloid,–,highly amyloidogenic,Fibrillar amyloid formation,–,–,1 h,LYIQWL [LYIQWL],–
